Bioassay records as filed in PubChem BioAssay.
This is a sample that favours compounds with a hit; in the whole collection about 3.5% have one here.
RGS4 block: RGS4 inhibitors, primary screen, cell-based, HEK293 M3R inducible RGS4, calcium flux; Regulator of G-protein signaling 4 (Homo sapiens), P49798; Fluo-4 calcium flux; active compounds read high; triggered by carbachol at its EC20; B-score at 10 µM; actives 0.45% (n = 310,000); AID 463165, 2010;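 active = B-score, a plate-corrected calcium signal, over three deviations above library mean, with baseline fluorescence within five deviations of library mean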;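 also: RGS4 expression induced by doxycycline in cells with stable M3 receptor; B-score is computed from the integrated fluorescence ratio over baseline after carbachol; higher B-score means a larger calcium signal and so more RGS4 inhibition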
Target sequence (P49798 whole entry, looked up): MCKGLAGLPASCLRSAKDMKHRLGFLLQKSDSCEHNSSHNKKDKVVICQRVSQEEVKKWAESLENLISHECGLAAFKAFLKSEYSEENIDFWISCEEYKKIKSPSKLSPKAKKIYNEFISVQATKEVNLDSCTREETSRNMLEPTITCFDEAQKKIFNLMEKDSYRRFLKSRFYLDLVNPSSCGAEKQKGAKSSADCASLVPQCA
MrgX1 PAM: positive allosteric modulators of MrgX1, primary screen, HEK293 cells, Fluo-4 calcium flux | Mas-related G-protein coupled receptor member X1 (Homo sapiens), Q96LB2 | FDSS; active compounds read high | AID 588675, 2011 | B-score at 10 µM | actives 0.63% (n = 310,000);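 active = plate-corrected calcium response at least 3 library SD above typical, normal starting fluorescence, not activating the receptor alone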;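 also: compound read alongside a low EC10 to EC30 dose of BAM8-22 agonist; peak minus trough fluorescence over baseline measured at the second addition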
Target sequence (Q96LB2 whole entry, looked up): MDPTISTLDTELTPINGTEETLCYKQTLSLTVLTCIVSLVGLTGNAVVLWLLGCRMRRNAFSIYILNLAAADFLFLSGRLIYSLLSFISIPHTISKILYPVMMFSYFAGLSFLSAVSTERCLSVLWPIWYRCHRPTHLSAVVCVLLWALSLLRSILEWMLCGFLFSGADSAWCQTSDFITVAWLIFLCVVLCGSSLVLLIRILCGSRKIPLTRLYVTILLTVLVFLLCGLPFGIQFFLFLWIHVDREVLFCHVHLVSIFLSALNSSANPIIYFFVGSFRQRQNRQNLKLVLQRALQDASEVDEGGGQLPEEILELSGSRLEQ
MrgX1 ag: agonists of human MrgX1 receptor, primary screen, HEK293 cells, Fluo-4 calcium flux; Mas-related G-protein coupled receptor member X1 (Homo sapiens), Q96LB2; Fluo-4 calcium fluorescence, agonist mode; active compounds read high; B-score at 10 µM; actives 0.44% (n = 310,000);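 active = calcium response B-score plate-corrected fluorescence ratio at least 3 library SD, with starting fluorescence B-score inside 5 SD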
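System: HEK293 cells stably expressing human MrgX1 receptor; Dosing: test compound in the initial addition of three; Schedule: overnight plating, then 30 min 37 °C plus 30 min room-temperature dye loading; Detection: kinetic calcium dye fluorescence, Fluo-4 NW; Controls: per-plate positive and negative controls for Z′ factor.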
RGS4 pot: RGS4 potentiators or activators, primary screen, cell-based, HEK293 M3R inducible RGS4, calcium flux; carbachol calcium flux Fluo4; active compounds read low; B-score at 10 µM; actives 0.92% (n = 310,000); AID 463111, 2010;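 active = B-score of the integrated calcium signal more than 4 SD below the library mean, with starting fluorescence not abnormally high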;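 also: negative B-score means reduced calcium response which marks RGS4 activation or potentiation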
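Assay system: Inducible-RGS4 HEK293 cells carrying M3 receptor | Schedule: Compound preincubation 20 min at room temperature before agonist | Signal: Kinetic calcium fluorescence imaging with Fluo4-AM dye, 2 µM | Read-out basis: B score from integrated fluorescence ratio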
MrgX1 antagonist: antagonists of human MrgX1 receptor, primary screen, HEK293 cells, Fluo-4 calcium flux | AID 588676, 2011 | actives 1.3% (n = 310,000) | BAM8-22 antagonism; active compounds read low | Mas-related G-protein coupled receptor member X1 (Homo sapiens), Q96LB2 | B-score at 10 µM;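 active = calcium-response B-score plate-corrected more than 3 library SD below zero, starting fluorescence within 5 deviations, no agonist response on first addition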;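 also: peak minus trough fluorescence over baseline after final BAM8-22 challenge near maximal dose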
Numbers stand for hits; . = inactive; / = no result given; ! = not confirmed by another sample.

SMILES | RGS4 block | MrgX1 PAM | MrgX1 ag | RGS4 pot | MrgX1 antagonist
O=C1NC(=O)C(=Cc2ccc3ccccc3c2)C(=O)N1 | . | . | . | . | .
OC(Cn1c2ccccc2c2ccccc21)C[n+]1cccc2ccccc21 (stereo not given) | . | . | . | -7.9 | .
Cc1ccc(-n2c(-c3cccs3)nc3ccccc3c2=O)cc1 | . | . | . | . | .
C[N+](C)(N)CCOC(=O)C(O)(c1ccccc1)C1CCCCC1 (stereo not given) | . | . | . | -8.22 | .
Cc1ccc2c(c1)C1CN(C)CCC1N2C(=O)COc1ccc(S(=O)(=O)N2CCOCC2)cc1 (stereo not given) | . | . | . | . | .
Cc1cc(OCC(=O)N2C[C@H]3C[C@@H](C2)c2cccc(=O)n2C3)c2c(C)c(C)c(=O)oc2c1 | . | . | . | . | .
CC(C)(C)C(=O)c1cn(Cc2ccccc2)c2ccccc12 | . | . | . | . | .
Cc1ccccc1N1C(=O)NC(=O)/C(=C\c2ccc3c(c2)CCCN3Cc2ccccc2)C1=O | . | . | 32.2 | . | .
COC(=O)C1=C(c2ccc(S(C)(=O)=O)cc2)C[C@@H]2CC[C@H]1N2C(=O)NCCNC(C)=O | . | . | . | . | .
NC1=C([N+](=O)[O-])C(c2ccc3c(c2)OCO3)c2c(c3ccccc3oc2=O)O1 (stereo not given) | . | . | . | . | .
COc1ccccc1/C=N/N=C(/N)N[N+](=O)[O-] | . | . | . | . | -7.7
C=CCn1c(O)c(C(CC)=Nc2ccc(N(C)C)cc2)c(=O)[nH]c1=O | . | . | . | . | .
CN1C[C@H](CO)C=C2c3cccc4[nH]cc(c34)C[C@H]21 | . | . | 35.6 | . | .
Cc1c(C)c2ccc(OCC(=O)N3C[C@H]4C[C@@H](C3)c3cccc(=O)n3C4)c(C)c2oc1=O | . | . | . | -8.74 | .
c1ccc(CN2CCNCC2)nc1 | . | . | . | . | .
O=C1NC(=O)N(Cc2ccccc2)C(=O)/C1=C/c1cnn(-c2ccccc2)c1 | . | . | . | . | -5.5
CCCCn1c(C)c(C(=O)O)c2cc(OC)c3ccccc3c21 | . | . | . | . | .
CN1Cc2c(c(C#N)c(N)n(C)c2=S)CC1(C)C | . | . | . | -9.3 | .
O=[N+]([O-])c1ccc(NC2CCCC2)c2ccncc12 | . | . | . | . | .
O=C1NC(=S)N(c2ccccc2)C(=O)C1C(c1ccncc1)C1C(=O)NC(=S)N(c2ccccc2)C1=O (stereo not given) | . | . | . | . | -7.6
CCOP(=O)(OCC)c1cccc(OP(=O)(c2cccc([N+](=O)[O-])c2)c2cccc([N+](=O)[O-])c2)c1 | . | . | . | . | .
Cc1nn(Cc2ccc(Cl)cc2Cl)c(Cl)c1C(=O)Nc1ccc(OC(F)F)cc1 | . | . | . | . | .
CCCNC(=O)c1c(N)n(CC2CCCO2)c2nc3ccccc3nc12 (stereo not given) | . | . | . | . | .
COc1ccc(CC(C)NCCC(c2ccccc2)c2ccccc2)cc1 (stereo not given) | . | . | . | -7.4 | .
C[N+]1(C)C2CCC1CC(OC(=O)C(CO)c1ccccc1)C2 (stereo not given) | . | . | . | -8.62 | .
SMILES | RGS4 block | MrgX1 PAM | MrgX1 ag | RGS4 pot | MrgX1 antagonist
C[N+]1(CC(COCc2ccccc2)OC(=O)Cc2ccccc2)CCOCC1 (stereo not given) | . | . | . | . | .
COc1ccc(OC)c(CNCCc2ccc(OC)c(OC)c2)c1 | . | . | . | . | .
CCOc1cc2c(cc1OCC)-n1cccc1C(c1cc(C)c(OC)cc1C)NC2 (stereo not given) | . | . | . | . | -4.9
COC(=O)C1=C(c2ccc(S(C)(=O)=O)cc2)C[C@@H]2CC[C@H]1N2C(=O)NC1CCCCC1 | . | . | . | . | .
CCOP(=O)(OCC)c1cccc(O)c1 | . | . | . | . | -4.58
CCCCc1ccc(NC2=NCCCS2)cc1 | . | . | . | . | .
C=C(C)[C@@]12OC3(c4ccccc4)O[C@@H]1C1[C@@H]4O[C@]4(CO)[C@@H](O)[C@]4(O)C(=O)C(C)=C[C@H]4[C@@]1(O3)[C@H](C)[C@H]2OC(=O)/C=C/C=C/c1ccccc1 (stereo not given in full) | . | . | . | -8.62 | .
Cc1cc(OCC(=O)N2CCC(C(=O)O)CC2)c2c3c(c(=O)oc2c1)CCCC3 | . | . | . | . | .
O=C(c1ccc(Cl)cc1)C1CCCN(Cc2cccc3cccnc23)C1 (stereo not given) | . | . | . | -7.1 | .
Cn1c(O)c(C=NC2CCCCCC2)c(=O)[nH]c1=S | . | . | . | . | -6.4
Cc1c(C(c2ccc(Cl)cc2Cl)c2c(O)c3ccccc3oc2=O)c(=O)n(-c2ccccc2)n1C (stereo not given) | . | 14 | . | . | .
CC1=C(C(=O)OC(C)C)[C@]2(C(=O)N(CC(N)=O)c3ccccc32)C(C#N)=C(N)O1 | . | . | . | . | .
Cc1cc(/C=C2\C(=O)NC(=S)N(C)C2=O)c(C)n1C1CCCCC1 | . | . | . | . | .
O=C(O)c1ccc(NC(=O)N2C[C@H]3C[C@@H](C2)c2cccc(=O)n2C3)cc1 | . | . | . | -10.1 | .
COc1ccc(N2C(=O)/C(=C/c3ccc(N(C)C)o3)C(=O)NC2=S)cc1 | . | . | . | . | .
O=C(O)c1cc[c]([Hg][Cl])cc1 | / | 13.4 | . | / | .
COc1ccc(-[n+]2c(-c3ccccc3)cc(-c3ccccc3)cc2-c2ccccc2)cc1 | . | . | . | . | -4.9
COC(=O)C1=C(c2cc3ccccc3s2)C[C@@H]2CC[C@H]1N2C(=O)NCc1ccco1 | . | . | . | . | .
N#CC(C#N)=Cc1cccnc1 | . | . | . | . | -4.6
COC(=O)C(Cc1ccc(N(CCCl)CCCl)cc1)N=Cc1ccccc1O (stereo not given) | . | . | . | -7.13 | .
Cc1ccccc1-n1c(O)c(/C=N/NC(=O)c2ccncc2)c(=O)[nH]c1=O | . | . | . | . | .
COc1cc2c(cc1O)C[C@H]1c3c(cc(O)c(OC)c3-2)CCN1C | / | . | . | / | .
O=C1NC(=S)N(c2ccccc2)C(=O)/C1=C/c1ccco1 | . | . | . | . | .
O=c1[nH]c(=O)n(-c2ccc(F)cc2)c(O)c1/C=C1\C=Nc2ccccc21 | . | . | . | . | .
CC(=O)N1N=C2C3CCN(CC3)C2C1c1ccc(F)cc1 (stereo not given) | . | . | . | . | .
CN(C)C=C1C(=O)N(C2CCCCC2)C(=O)N(C2CCCCC2)C1=O | . | . | 52 | . | .
Cc1cc(=O)oc2c(C)c(OCC(=O)N3C[C@H]4C[C@@H](C3)c3cccc(=O)n3C4)ccc12 | . | . | . | . | .
CCc1cc2c(s1)N(CC(=O)OC)C(=O)CN=C2c1ccccc1OC | . | . | . | . | .
Cc1cc(Oc2ccc(C(F)(F)F)cc2[N+](=O)[O-])c2c3c(c(=O)oc2c1)CCCC3 | . | . | . | -7.4 | .
